Bioassay records (PubChem)
Hits are enriched below; roughly 1.4% of the tested compounds scored in any of these assays.
DDE Tn6 FP inh – inhibitors of Tn6 peptide binding to human fibrin DD(E); P02675; Fibrin DD(E) TRITC-Tn6 fluorescence polarization displacement; inhibition, % at 8.3 µM; 0.21% of 370,000 active; AID 720509;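 active = inhibition above a per-campaign cutoff: mean of compounds within control limits plus 3 SD, cut at about 15% in these data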;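 also: 0% = median of all compound wells on the plate and 100% = blocking peptide control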
Target sequence (P02675 whole entry, looked up): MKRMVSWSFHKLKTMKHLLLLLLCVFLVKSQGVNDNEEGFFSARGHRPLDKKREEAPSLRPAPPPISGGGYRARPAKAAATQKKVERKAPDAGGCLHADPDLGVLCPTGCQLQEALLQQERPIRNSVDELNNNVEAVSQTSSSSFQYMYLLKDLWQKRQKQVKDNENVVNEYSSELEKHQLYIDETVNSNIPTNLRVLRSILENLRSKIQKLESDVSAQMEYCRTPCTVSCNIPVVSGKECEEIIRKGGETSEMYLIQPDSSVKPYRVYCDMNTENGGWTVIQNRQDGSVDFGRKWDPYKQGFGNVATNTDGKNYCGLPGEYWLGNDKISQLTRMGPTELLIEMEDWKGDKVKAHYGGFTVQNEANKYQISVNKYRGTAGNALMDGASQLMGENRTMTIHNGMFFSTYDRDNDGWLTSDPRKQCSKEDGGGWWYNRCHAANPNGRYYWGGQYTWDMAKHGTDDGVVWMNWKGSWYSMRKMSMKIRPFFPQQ
cardiac RTF act – increases calcium sensitivity of human cardiac regulated thin filaments; P19429+P45379; IANBD-labeled TnC RTF fluorescence at EC20 calcium; 0% EC20 calcium, 100% full calcium; activation, % at 7.2 µM; 0.24% of 340,000 active;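 active = activation above the mean over all tested compounds plus 3 SD, cut at about 30% in these data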;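 also: rise in fluorescence read as greater calcium sensitivity of cardiac thin filaments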
Tn7 DDE FP – disrupts Tn7 cyclic peptide binding to fibrin D-Dimer-E complex | P02675 | FP displacement of FITC-Tn7 peptide from fibrin DD(E); 0% = median of compound wells per plate | inhibition, % at 8.3 µM | 0.13% of 370,000 active;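 active = inhibition above the mean of compounds falling within the control limits plus 3 SD of them, cut at about 14% in these data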;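 also: 0% = plate median of compound wells and 100% = 10 µM Aha-Tn7 peptide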
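Assay system: Human clot-derived fibrin DD(E) complex | Buffer or medium: Tris/NaCl/CaCl2 buffer, pH 7.8 | Repeats: One replicate per compound | Benchmarks: Aha-Tn7 high control | Measure: % inhibition scaled between sample-field median and high-control FP | Schedule: 10 min plus 3 h, room temperature | Signal: Fluorescence polarization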
RTF Ca sens inh – cardiac RTF calcium desensitization; P19429+P45379; IANBD-labeled cardiac RTF, Ca2+ fluorescence; inhibition, % at 7.15 µM; 0.12% of 340,000 active; AID 493244;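 active = inhibition above the mean inhibition of all tested compounds plus 3 SD, cut at about 17% in these data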;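 also: assay run at fixed EC70 calcium of 1.6 mM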
CRFBP-R2 agonist – agonists of human CRF-binding protein/CRF-R2 receptor complex; HEK293 CRF-R2/CRF-BP, calcium dye fluorescence (FLIPR); percent of saturating CRF peptide response; activation, % at 13.2 µM; 0.46% of 350,000 active;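 active = activation of at least 50%, plus an integration ratio under a set limit after plate pattern correction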;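 also: plate controls were neutral control wells without compound for no effect and CRF at EC100 for full effect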
CRFR2-BP antag – antagonists of CRF-binding protein/CRF-R2 receptor complex. inhibition, % at 11.8 µM. 0.59% of 350,000 active. HEK293 CRF-R2/CRF-BP, CRF-induced calcium fluorescence. AID 588475;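 active = inhibition of the ligand-induced calcium signal above about 50% at the single tested concentration, limit read from the data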
The depositor's hits bear a star; nt = not tested or not shown.

SMILES	DDE Tn6 FP inh	cardiac RTF act	Tn7 DDE FP	RTF Ca sens inh	CRFBP-R2 agonist	CRFR2-BP antag
O=C(CN1CCC(C(=O)c2ccc(F)cc2)CC1)NCc1ccccc1F	-6.5	4.3	-6.7	8.2	-1.7	-3.1
COc1ccccc1-c1ccc(/C=C2\C=CC(=O)O2)o1	-3.9	nt	-3.8	nt	119.3*	-127.2
COC(=O)c1cc(-c2ccc(C(C)(C)C)cc2)c(=O)n2c1CCC2	-5.5	nt	0.0	nt	nt	nt
C/C(=N\NC(=O)C1CC1)c1cccs1	-6.6	-2.5	0.3	-3.5	3.4	-15.9
CN(c1ccccc1)S(=O)(=O)c1ccc2c(c1)oc(=O)n2C	3.5	1.1	-1.7	1.5	0.2	58.9*
COCCNC(=O)/C(C#N)=C\c1ccc(CNS(=O)(=O)c2ccccc2)o1	-0.1	-2.6	0.2	2.9	-0.8	12.1
CNNC(=S)Nc1cccc(C(F)(F)F)c1	-2.1	nt	-5.9	nt	-4.3	1.0
Cc1noc(C)c1S(=O)(=O)N1CCC(C(=O)N2CCN(c3ccc(Cl)cc3)CC2)CC1	-8.2	7.3	0.6	0.1	-0.4	57.8*
CC(OC(=O)/C(C#N)=C/c1ccc(N(C)C)cc1)C(=O)N(C)c1ccccc1 (stereo not given)	1.6	30.4*	-5.2	-31.5	nt	nt
Cc1ccc2nc(/C(C#N)=C/c3ccc(-c4ccccc4C(=O)O)o3)[nH]c2c1	-10.3	27.5	-11.0	-37.1	65.3*	-41.4
COC(=O)C1CN(Cc2ccc(C)cc2)CCS(=O)(=O)N1Cc1cn(Cc2ccc(OC)cc2)nn1 (stereo not given)	0.7	nt	1.6	nt	nt	nt
CCN(CC)c1ccc(/C=c2\sc3nnc(-c4ccccc4Cl)n3c2=O)cc1	0.2	46.9*	-4.2	-62.1	112.5*	-98.9
O=C(C1=NOC2(C1)C(=O)Nc1ccccc12)N1CCCC1 (stereo not given)	0.4	nt	0.8	nt	nt	nt
CS(=O)(=O)Nc1nc2n(n1)C(c1ccccc1)CC(c1ccccc1)N2 (stereo not given)	8.7	-1.3	-7.2	-2.6	-2.0	105.5*
O=C(Nc1cccc(C(F)(F)F)c1)O[C@@H]1CC[C@@]23CCCN2C(=O)CCC[C@H]3C1	11.1	nt	-9.9	nt	nt	nt
CCOC(=O)/C(=C/c1ccc(OC(=O)c2ccccc2)cc1)C(C)=O	6.4	7.2	-1.1	-4.7	19.8	-64.6
COc1cc2c3nnc(-c4ccc(F)cc4)c-3cn(Cc3cccc(C)c3)c2cc1OC	-3.5	17.8	3.4	-34.0	4.7	-16.9
O=C(CCCC(=O)N1CCN(c2ccc([N+](=O)[O-])cc2)CC1)c1ccccc1	2.2	2.7	-0.6	4.2	-0.8	45.8
CSc1ccc(S(=O)(=O)NCC(=O)OCC(=O)N(Cc2ccccc2)C(C)C)cc1[N+](=O)[O-]	-5.2	-7.7	3.1	-8.9	0.7	55.6*
CCNC(=O)C1(C)CCN(Cc2cccc(Oc3ccccc3)c2)C1 (stereo not given)	-0.9	nt	-3.1	nt	nt	nt
COc1ccc(CN(CCN2CCOCC2)C(=O)c2ccc(F)cc2F)cc1OC	0.3	nt	6.4	nt	nt	nt
COc1ccc(NC(=O)c2cc(-c3ccccc3Cl)on2)cc1	3.8	1.1	6.7	1.5	0.8	2.5
COc1ccc(Br)cc1C1=CC(=O)C[C@H](c2ccc(F)cc2)C1	2.6	nt	8.5	nt	2.5	3.8
COC(=O)Cn1nc(-c2ccccc2)c2cccc(C(F)(F)F)c21	-1.4	nt	2.1	nt	nt	nt
Cc1cc([N+](=O)[O-])ccc1NCc1ccccc1	nt	-3.4	nt	-9.6	1.3	113.7*
SMILES	DDE Tn6 FP inh	cardiac RTF act	Tn7 DDE FP	RTF Ca sens inh	CRFBP-R2 agonist	CRFR2-BP antag
CCCOc1ccc(NC(=O)c2c(-c3ccccc3)noc2C)cc1	-3.6	1.6	1.6	-1.4	-0.2	3.9
CNC(=S)N1CCc2cc(OC)c(OC)cc2C1COc1ccc(OC)cc1 (stereo not given)	1.8	4.7	13.5	-4.3	-3.8	1.5
CC(C)(CO)NCC#Cc1ccccc1	-1.4	34.1*	4.7	-3.5	0.8	-2.1
Cc1noc(C)c1CSc1nc2sc(C)c(C)c2c(=O)n1-c1ccccc1	-10.1	2.8	-0.5	-2.7	2.9	29.0
Cc1sc(NC(=O)c2sc3nc4c(C)cccc4cc3c2N)c(C#N)c1C	-4.1	2.0	-1.4	-10.3	88.3*	-163.8
O=C(N/N=C/c1ccccc1Cl)C1CC1	-5.2	-1.0	4.0	-0.6	0.0	76.7*
Cn1c(=O)c(C(=O)NNC(=O)c2ccccc2F)c(O)c2ccccc21	-3.4	0.9	-6.8	0.6	50.8*	-1.1
C=CCn1c(SCc2c(C)noc2C)nc2sc(C)c(C)c2c1=O	-4.5	7.7	2.4	-1.3	-4.5	74.0*
COc1ccc(N2CCN(C3CCCCC3NS(=O)(=O)c3ccc(Cl)cc3)CC2)cc1 (stereo not given)	-1.4	-0.4	10.6	-7.5	70.2*	-37.1
O=[N+]([O-])c1cccc(C=NNc2ccc3ccccc3n2)c1O	-2.6	-5.6	7.7	2.4	-1.0	77.8*
CN(CCOc1ccc(Cl)cc1)C(=O)C1CCN(C(=O)c2ccc(Cl)cc2)CC1	1.1	5.4	-5.0	-5.4	-0.8	120.0*
N#Cc1c(Cl)nc2c(c1C#N)CCCC2	-2.6	4.7	5.4	-1.8	-1.5	106.9*
COc1ccc(C(=O)Cn2cnc3ccccc3c2=O)c(OC)c1	3.0	1.8	4.9	-3.9	54.1*	-38.0
CCn1c(=O)c(C(=O)NNC(=O)c2ccccc2F)c(O)c2ccccc21	-0.2	-0.1	4.7	15.9	99.9*	27.0
COc1ccc(S[C@]2(C(=O)N(C)C)CC(=O)N(c3ccccc3)[C@@H]2c2ccc(OC)cc2)cc1	-1.9	nt	0.9	nt	nt	nt
O=C(Nc1ccc(F)cc1)Nc1ccc(N2CCCC2)c(S(=O)(=O)Nc2ccccc2Cl)c1	-28.1	6.7	1.6	-8.3	-0.6	-6.8
COc1cc(N=c2ssnc2Cl)cc(OC)c1	-6.1	8.0	-1.7	-4.1	4.1	-18.9
CCC(CC)NC(=O)CC(c1ccccc1)c1ccccc1	3.1	5.1	-0.1	-4.0	-10.9	71.3*
O=C(O)c1ccc(-c2ccc(/C=N/Nc3ccc([N+](=O)[O-])cc3)o2)cc1	-10.0	15.1	-8.9	-56.8	155.0*	-121.4
Cc1ccc(Cl)cc1N1CCN(C2CCCCC2NS(=O)(=O)c2ccccc2)CC1 (stereo not given)	nt	-3.0	nt	-0.8	5.3	-24.1
COc1cc(/C=C2/SC(=Nc3ccc(O)cc3)NC2=O)cc(OC)c1O	-18.9	7.5	-21.1	-4.9	12.7	-16.1
Cc1ccc(CN[C@@H]2CC[C@@]34CCCN3C(=O)CCC[C@H]4C2)cc1	5.8	nt	-5.7	nt	nt	nt
COc1ccccc1N1CCN(c2ccc3c(c2)S(=O)(=O)c2cccc(C(=O)NCc4ccc(F)cc4)c2C3=O)CC1	8.0	nt	7.2	nt	0.1	5.5
